Legend:
PTP1B1-321 = molecular target: T1, PTP1B1-321 (Homo sapiens, UniProt P18031); experiment: PTP assay with DiFMUP substrate; format: biochemical
T1 sequence (P18031 1-321): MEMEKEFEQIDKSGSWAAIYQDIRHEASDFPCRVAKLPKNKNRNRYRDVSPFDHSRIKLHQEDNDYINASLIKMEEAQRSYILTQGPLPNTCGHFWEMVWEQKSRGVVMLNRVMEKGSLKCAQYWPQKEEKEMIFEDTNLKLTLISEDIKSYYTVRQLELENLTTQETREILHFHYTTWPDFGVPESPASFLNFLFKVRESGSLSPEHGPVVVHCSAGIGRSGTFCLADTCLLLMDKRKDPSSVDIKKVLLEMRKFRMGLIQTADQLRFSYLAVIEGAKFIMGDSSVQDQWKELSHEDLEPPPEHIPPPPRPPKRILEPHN

PTP1B1-405 V370P = molecular target: T2, PTP1B1-405 V370P (Homo sapiens, UniProt P18031, V370P); experiment: PTP assay, helix α9′ point mutant; format: biochemical; conditions: S372P, R373P versus wild type
T2 sequence (P18031 1-405 V370P): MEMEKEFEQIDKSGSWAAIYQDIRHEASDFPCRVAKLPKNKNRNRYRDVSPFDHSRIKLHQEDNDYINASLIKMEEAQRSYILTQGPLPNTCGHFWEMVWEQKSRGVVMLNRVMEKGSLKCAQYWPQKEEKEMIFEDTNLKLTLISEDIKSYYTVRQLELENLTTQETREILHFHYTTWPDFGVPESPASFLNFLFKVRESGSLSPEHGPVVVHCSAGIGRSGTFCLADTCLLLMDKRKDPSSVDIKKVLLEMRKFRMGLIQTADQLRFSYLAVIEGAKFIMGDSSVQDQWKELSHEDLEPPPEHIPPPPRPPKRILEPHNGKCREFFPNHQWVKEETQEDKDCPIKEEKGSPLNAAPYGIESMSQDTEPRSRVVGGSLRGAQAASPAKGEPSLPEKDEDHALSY

[1] = system: NDL2 mammary tumors and lung metastasis; experiment: NDL2 transgenic mouse model of breast cancer; format: in vivo
Method in brief: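 NDL2 mice with palpable tumours were randomised to saline or test compound (5 or 10 mg/kg, 100 μl) i.p. every third day for 45 days, using freshly prepared solutions. Animals were killed after 45 d, and tumours were removed, counted and weighed. Whole lungs were sectioned, H&E-stained and scored for metastases. Groups had six animals; Student t-test was used.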

[2] = patients; cited from earlier work
[3] = 5 mg/kg intraperitoneally every third day, relative to control

mode of inhibition (PTP1B1-321): reversible non-competitive inhibitor
increase of Ki by helix-destabilizing Pro mutations (PTP1B1-405 V370P): 10–20 fold
Structure (SMILES): CC(C)[C@@H](CC[C@@H](C)[C@H]1CC[C@H]2[C@@H]3[C@H](O)C[C@H]4C[C@@H](NCCCNCCCCNCCCN)CC[C@]4(C)[C@H]3CC[C@]12C)OS(=O)(=O)O [MSI-1436, Trodusquemine]
tumor number [1, 3]: marked decrease
tumor size [1, 3]: marked decrease
lung metastasis ([1]; 5 or 10 mg/kg intraperitoneally every third day): essentially abrogated
tolerability [2]: well tolerated
